Laboratory results as given in paper PMC4822498 (Journal of pharmaceutical sciences, 2015).
Values after ≈ are worked out from the molar mass of the structure shown.

Columns and labels:
[1] = tested on: HIV-1IIIB; experiment: Cytopathic effects; type: cell-based
[2] = tested on: HIV-1RF; experiment: Inhibition of cell to cell virus transmission assay; type: cell-based
[3] = In vitro release study from IVR segments with release modelling; type: physicochemical
[4] = tested on: HIV-1ZA/97/009; experiment: Anti-HIV assay in fresh human PBMCs; type: cell-based
[5] = Chemical stability of the analogues in aqueous solution at pH 4.0 and 5.0; type: physicochemical
How it was run: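 Test compound prepared as 50 µM stock solutions in 10 mM acetate buffer (pH 4.0 and 5.0) and held at 40°C/75% RH. Aliquots were taken at 0, 1, 2 and 4 weeks; time-zero samples (n=3) were stored at −80°C. Drug content was measured by HPLC with norethindrone internal standard (LOQ 18.0 pmol). k = −2.303 × slope of a linear regression of log concentration vs time (first order).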

[6] = Determination of aqueous solubility; type: physicochemical; settings: DDI water, 37°C
How it was run: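 Saturated solution of test compound in 18 MΩ DDI water, shaken at 250 rpm at 37°C. Aliquots at time zero, 24 h and 48 h were filtered through 0.2 µm nylon and stored at −80°C before analysis.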

Question: For `Cc1cc(C)cc(C(=O)c2c(C(C)C)c(=O)[nH]c(=O)n2CC2CC2)c1` [IQP-0528, 1-cyclopropylmethyl-6-(3,5-dimethyl-benzoyl)-5-isopropyl-1H-pyrimidine-2,4-dione], which EC95 ([1]; CEM-SS/HIV-1IIIB) is on record?
Answer: 8 nM

Question: And the EC50 ([1]; Human immunodeficiency virus 1, CEM-SS)?
Answer: 2 nM

Question: What about the EC95 ([2]; HIV-1RF Cell to Cell Transmission) of the same compound?
Answer: 85 nM

Question: And the EC50 ([2]; Human immunodeficiency virus 1)?
Answer: 6 nM

Question: And the diffusivity ([3]; IQP-0528 single agent IVR)?
Answer: 3.9 ± 0.4 × 10^−10 cm^2/s

Question: And the “release of IQP-0528 relative to SAMT-10 by mass” value ([3]; combination IVR)?
Answer: ~3.5 times

Question: What about the diffusivity ([3]; combination IVR, in presence of 8% SAMT-10) of the same compound?
Answer: 2.8 ± 0.8 × 10^−10 cm^2/s

Question: And the “decrease of diffusivity in the presence of 8% SAMT-10” value ([3]; combination vs single agent IVR)?
Answer: 27%

Question: What about the cumulative release ([3]; from combination IVR, 30 days, scaled to full IVR) of the same compound?
Answer: 86 ± 13 mg/IVR

Question: What about the EC50 ([4]; Human immunodeficiency virus 1, PBMC, in Homo sapiens) of the same compound?
Answer: 6 nM

Question: What about the EC95 ([4]; PBMCs/HIV-1ZA/97/009) of the same compound?
Answer: 19 nM

Question: For `NC(=O)CCNC(=O)c1ccccc1SC(=O)c1ccccc1` [SAMT-08], which “concentration remaining in aqueous solution” value (from here on “concentration remaining”) ([5]; pH 4.0, 40°C/75% RH, 0 weeks) is on record?
Answer: 46.5 ± 0.1 µM

Question: What about the “concentration remaining” value ([5]; pH 4.0, 40°C/75% RH, 1 week) of the same compound?
Answer: 40.9 ± 0.1 µM

Question: And the “concentration remaining” value ([5]; pH 4.0, 40°C/75% RH, 2 weeks)?
Answer: 35.1 ± 0.5 µM

Question: What about the “concentration remaining” value ([5]; pH 4.0, 40°C/75% RH, 4 weeks, ND = Not Detected) of the same compound?
Answer: 26.8 ± 0.2 µM

Question: What about the “Degradation rate constant (k)” value ([5]; pH 4.0, first order) of the same compound?
Answer: 2.3 10^−7 sec^−1

Question: What about the “concentration remaining” value ([5]; pH 5.0, 40°C/75% RH, 0 weeks) of the same compound?
Answer: 68.6 ± 0.2 µM

Question: What about the “concentration remaining” value ([5]; pH 5.0, 40°C/75% RH, 1 week) of the same compound?
Answer: 57.3 ± 0.6 µM

Question: And the “concentration remaining” value ([5]; pH 5.0, 40°C/75% RH, 2 weeks)?
Answer: 49.0 ± 1.8 µM

Question: And the “concentration remaining” value ([5]; pH 5.0, 40°C/75% RH, 4 weeks, ND = Not Detected)?
Answer: 36 ± 1.43 µM

Question: What about the “Degradation rate constant (k)” value ([5]; pH 5.0, first order) of the same compound?
Answer: 2.3 10^−7 sec^−1

Question: And the water solubility [6]?
Answer: 2377.6 ± 27.8 µM (≈ 781 µg/mL)
